From PubChem
Compounds with a hit are over-represented: about 1.7% of the library has one in this group of screens.
m5-HT2A agonist = mouse HTR2A agonism via beta-arrestin recruitment | P35363 | CHO-K1 mHTR2A beta-arrestin complementation, luminescence; percent of 30 µM serotonin response | activation, % at 7.6 µM | hit rate 0.66% among 360,000;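 active = activation above a run cutoff, the mean activation of all tested compounds plus 3 SD, cut at about 14% in these data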
T cell modulator = T cell immune modulation candidate. 2C CD8+ T cell-vesicle binding, flow cytometry; active compounds read low. response (vesicle binding), % at 7 µM. hit rate 0.068% among 330,000;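 active = response, share of CD8 T cells binding vesicles, and their 90th percentile fluorescence all below set limits, cut at about 80% in these data, passing the limit was not always enough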;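 also: values below 100% mean blocked vesicle binding to the CD8+ T cells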
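Assay system: 2C TCR transgenic mouse naive CD8+ T cells, MACS-purified | Read-out: CD8+ gate FL2 mean fluorescence as % of same-row positive control | Signal: High-throughput flow cytometry with anti-B7-1 and anti-CD8 staining | Timing: Binding step 1.5 h, 37 °C, antibody labelling 20 min, ice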
GASC-1 inh = inhibitors of human GASC-1 (JMJD2C) demethylase. GST-JMJD2C(1-420) H3K9me3 demethylation, DELFIA europium. inhibition, % at 2.35 µM. hit rate 0.069% among 330,000;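 active = more than half of a compound's replicate wells show inhibition beyond 50%, single wells judged on their own value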;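 also: signal counts dimethyl H3K9 product captured on neutravidin plate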
PP5 primary = inhibitors of human protein phosphatase 5 (PP5); purified PP5c, OMFP substrate fluorescence; inhibition, % at 6.7 µM; hit rate 0.18% among 320,000; AID 1987;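 active = inhibition above the campaign's mean inhibition across all tested compounds plus 3 SD, cut at about 9.5% in these data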
PP1 counter = blocks human PP1-alpha phosphatase, a PP5 counter-screen; P62136; purified PP1alpha, OMFP fluorescence; hit rate 0.9% among 320,000; AID 2235; inhibition, % at 6.7 µM;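 active = inhibition above the mean inhibition of all tested compounds plus 3 SD, computed separately for each screening campaign, cut at about 15% in these data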
OPRM1 ag = OPRM1 agonism in mouse HTR2A counterscreen; shares compounds with m5-HT2A agonist; U2OS OPRM1 beta-arrestin PathHunter, luminescence; DMSO 0%, DAMGO 9.3 µM 100%; activation, % at 9.3 µM; hit rate 5.3% among 2,300; AID 624380;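 active = mean activation above the mean of DMSO-only wells plus 3 SD, cut at about 0.5% in these data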
Target sequence (P35372 whole entry, looked up): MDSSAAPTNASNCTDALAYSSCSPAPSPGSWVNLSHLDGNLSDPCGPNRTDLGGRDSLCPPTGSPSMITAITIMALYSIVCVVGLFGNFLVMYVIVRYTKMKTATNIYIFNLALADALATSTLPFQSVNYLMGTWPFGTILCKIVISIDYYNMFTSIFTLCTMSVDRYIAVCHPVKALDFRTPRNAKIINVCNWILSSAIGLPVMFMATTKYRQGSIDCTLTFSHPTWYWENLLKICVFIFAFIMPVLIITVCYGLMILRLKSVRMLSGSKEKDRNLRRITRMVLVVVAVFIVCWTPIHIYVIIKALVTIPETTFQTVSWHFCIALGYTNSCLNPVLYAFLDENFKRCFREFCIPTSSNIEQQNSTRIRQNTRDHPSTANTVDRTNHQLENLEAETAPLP
m5-HT2A ag conf = mouse HTR2A agonism confirmed; hit rate 19% among 2,300; shares compounds with m5-HT2A agonist; AID 624381; CHO-K1 PathHunter beta-arrestin recruitment, luminescence; DMSO 0%, 30 µM serotonin 100%; activation, % at 7.6 µM;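 active = mean activation across triplicates above the hit threshold derived in the original primary screen, cut at about 15% in these data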
Hits are given with their value; 0 = inactive; - = no result shown.

SMILES	m5-HT2A agonist	T cell modulator	GASC-1 inh	PP5 primary	PP1 counter	OPRM1 ag	m5-HT2A ag conf
COc1cccc(C(=O)Nc2ccccc2)c1	0	0	0	0	0	-	-
O=Cc1ccccc1OCc1nnsc1Cl	0	0	0	0	0	-	-
CCOC(=O)C(C(=O)Nc1ccccn1)C1CCCCC1 (configuration not stated)	0	0	0	0	0	-	-
O=C(NC(=O)N1CCN(c2cccc(Cl)c2)CC1)c1ccccc1	15	0	0	0	0	0	0
Cn1nc(C(=O)N2CCN(c3ccc([N+](=O)[O-])cc3)CC2)c2c1-c1ccccc1S(=O)(=O)C2	0	0	0	0	0	-	-
CCS(=O)(=O)Nc1ccc(-c2nnc(SCC(=O)OC)o2)cc1	0	0	0	0	0	-	-
Cc1cc(O)c2c(CN3CCN(Cc4ccccc4)CC3)cc(=O)oc2c1	20	0	0	0	0	0	18
C=CCN(c1ccc(C(=O)NCCSc2ccccc2)cc1)S(C)(=O)=O	0	0	0	0	0	-	-
Nc1cccc(/C=C/c2ccncc2)c1	0	0	0	0	0	-	-
Cc1ccc(C(=O)NCCNC(=O)CN2CCOCC2)cc1	14.6	0	0	0	0	0	0
COc1cc(OC)nc(NC(=S)NC(=O)c2ccccc2)n1	28	0	0	0	0	0	0
O=C(Nc1cccc(C(F)(F)F)c1)C1Cc2c(-c3ccccc3Oc3ccccc3)ccnc2O1 (configuration not stated)	0	-	-	-	-	-	-
CC(C)CC(=O)N1CCN(Cc2ccc3c(c2)OCO3)CC1	19	0	0	0	0	0.6	36
O=S(=O)(Nc1cccc(-n2cnnn2)c1)c1ccccc1	14.9	0	0	0	0	0	0
O=C(Nc1ccc(Nc2ccncc2)cc1)c1ccc([N+](=O)[O-])cc1	0	0	0	0	0	-	-
COC(=O)c1cc(=O)nc(NN=Cc2ccc(OC)cc2)s1	17	-	-	-	-	0	0
NS(=O)(=O)c1ccc(NC(=O)COC(=O)/C(=C/c2cccs2)c2cccs2)cc1	0	0	0	0	0	-	-
Cc1ccccc1C(=O)Nc1cccc(-c2cn3ccccc3n2)c1	16	0	0	0	0	0	0
CC(=O)NCCC(=O)Nc1ncc(S(=O)(=O)c2ccc([N+](=O)[O-])cc2)s1	0	0	0	0	0	-	-
COC(=O)c1ccc(/C=N/N2CCN(Cc3ccc(C)cc3C)CC2)cc1	18.2	0	0	0	0	0	15.3
Cc1ccc(C(CCN(Cc2ccccc2)C(=O)c2ccco2)c2ccco2)cc1 (configuration not stated)	0	0	0	0	0	-	-
Cc1[nH]n(C(C)(C)C)c(=O)c1Sc1ccc(Cl)cc1	15	0	0	0	0	0	18
COc1ccccc1N1C(=O)CC(N2CCN(c3ccc([N+](=O)[O-])cc3)CC2)C1=O (configuration not stated)	0	0	0	0	0	-	-
COc1ccccc1NS(=O)(=O)c1ccc(C)c(C(=O)NCC(c2cccs2)N2CCOCC2)c1 (configuration not stated)	19	-	-	-	-	0	0
COc1cc(CNC2CCCC2)cc(Cl)c1OCc1ccc(F)cc1	17.9	0	0	0	0	0.8	0
SMILES	m5-HT2A agonist	T cell modulator	GASC-1 inh	PP5 primary	PP1 counter	OPRM1 ag	m5-HT2A ag conf
O=S(=O)(c1ccc2c(c1)OCCO2)N1CCCN(S(=O)(=O)c2c(F)cccc2F)CC1	0	0	0	0	0	-	-
CC(=O)Nc1ccc2nc(-c3cccn3C)[nH]c2c1	0	0	0	0	0	-	-
c1csc(C(c2nnnn2C2CCCCC2)N2CCN(c3nc4ccccc4s3)CC2)c1 (configuration not stated)	15	-	0	-	-	0	0
COc1cc(/C=C/C(=O)OCC(=O)NC(=O)C2COc3ccccc3O2)ccc1OC(F)F (configuration not stated)	0	0	0	-	-	-	-
Cc1cc(COc2ccccc2)oc1C(=O)O	0	0	0	0	0	-	-
CCc1nnc(NS(=O)(=O)c2ccc(NC(=S)NC(=O)/C=C/c3ccc([N+](=O)[O-])cc3)cc2)s1	0	0	0	0	0	-	-
CCOC(=O)CSCC(=O)Nc1c(C(=O)C2CC2)oc2ccccc12	0	0	0	0	0	-	-
CC1(C)N=C(N)N=C(N)N1c1cc(Cl)ccc1Cl	23	-	-	-	-	0	0
COc1ccc(OCCC(=O)Nc2ccccc2)cc1	0	0	0	0	0	-	-
OCCC1CN(Cc2cnn(-c3ccc(F)cc3)c2)CCN1Cc1ccsc1 (configuration not stated)	0	0	0	0	0	-	-
O=C(Cn1cccc1C(=O)c1ccccc1)NCc1ccccc1Cl	0	0	0	0	0	-	-
CCn1cc(CN2CCN(Cc3ccsc3)C(CCO)C2)cn1 (configuration not stated)	15	0	0	0	0	0	0
COc1ccc(S(=O)(=O)N/N=C\c2ccccc2F)cc1	14.7	0	0	0	0	0	0
COc1ccc(-n2c(SCC(=O)Nc3cc(C(=O)O)ccc3C)nc3ccccc3c2=O)cc1Cl	17.5	0	0	0	0	0	0
O=C(Nn1cnnc1)c1ccc(F)cc1	0	0	0	0	0	-	-
C[C@@H]1CN([C@@H](C)CO)C(=O)CCCn2nncc2CO[C@H]1CN(C)S(=O)(=O)c1ccc(C#N)cc1	0	-	-	-	-	-	-
CCCc1ccc(C(=O)CN2C(=O)C(=O)N(C3CCCC3)C2=O)cc1	18	0	0	0	0	1.3	0
CCCS(=O)(=O)NC(=O)C1(C)CCN1C(=O)Cc1ccc(-c2ccccc2)cc1 (configuration not stated)	17.5	-	-	-	-	0	0
CSc1ccccc1C(=O)N1CCC(CCC(=O)NC2CC2)CC1	14.8	0	0	0	0	0	0
COc1cccc(CNC(=O)CN2C(=O)COc3ccc(S(=O)(=O)N4CCCCC4)cc32)c1	16	0	0	0	0	0	0
Cc1ccccc1/C=C\c1nc2ccccc2c(=O)[nH]1	0	0	0	0	0	-	-
CC(C)(CCc1ccccn1)C(=O)C(CCc1ccccn1)CCc1ccccn1	14	-	-	-	-	0	33
CC(Oc1ccccc1)c1nnc(SCC(=O)NC2CC2)n1C (configuration not stated)	0	0	0	0	0	-	-
CC1(C(=O)Nc2ccc3c(c2)OCCO3)CCN1C(=O)Cc1ccc(-c2ccccc2)cc1 (configuration not stated)	0	-	-	-	-	-	-
COc1ccc(CN2CCN(C(=O)c3cccs3)CC2)cc1	29.0	0	0	0	0	0	50.0
Cn1c(SCc2ccccc2)nnc1-c1ccco1	0	0	0	0	0	-	-
CCOC(=O)Cc1cc(=O)n2[nH]c(-c3ccccc3)cc2n1	0	0	0	0	0	-	-
